SMILES strings stand for the structures.

These results are taken from ChEMBL document CHEMBL1132378, “Allosteric modulation of the adenosine A(1) receptor. Synthesis and biological evaluation of novel 2-amino-3-benzoylthiophenes as allosteric enhancers of agonist binding” (J Med Chem, 1999).

Assay [1] addresses T1, Adenosine receptor A1 (Rattus norvegicus) (UniProt P25099).
T1 sequence (whole entry): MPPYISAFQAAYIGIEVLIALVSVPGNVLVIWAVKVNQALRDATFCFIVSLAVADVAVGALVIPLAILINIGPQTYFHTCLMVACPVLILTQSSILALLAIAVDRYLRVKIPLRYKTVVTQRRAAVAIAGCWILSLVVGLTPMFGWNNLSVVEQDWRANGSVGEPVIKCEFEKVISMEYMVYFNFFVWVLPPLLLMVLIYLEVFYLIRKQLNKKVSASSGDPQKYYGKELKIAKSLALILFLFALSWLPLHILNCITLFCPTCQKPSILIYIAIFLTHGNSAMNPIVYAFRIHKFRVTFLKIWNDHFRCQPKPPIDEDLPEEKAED
Nature of the assay: Antagonistic activity expressed as percent displacement of 0.4 nM of [3H]DPCPX from adenosine A1 receptors in rat brain cortex membranes at 10 uM. The assay is classed as functional, cell membranes. The conditions noted are these: Membrane. The essentials:
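Rat brain cortex membranes (ADA-treated, 2 U/mL at 37 °C before storage; 30 μg/mL) incubated 1 h at 25 °C in 50 mM Tris/HCl pH 7.4 with 0.4 nM [3H]DPCPX and 10 μM compound. Nonspecific binding defined by 10 μM CPA. Result is percent displacement of radioligand; n = 3–5.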

A further assay deals with T2, Adenosine receptor A1 (Rattus norvegicus, UniProt P25099).
T2 sequence (P25099 whole entry): T1 sequence (whole entry)
Kind of assay: Enhanced 0.5 nM [3H]CCPA dissociation from adenosine A1 receptor of rat brain cortex membranes compared to 100 uM CPA. The essentials:
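Rat brain cortex membranes (ADA-treated, 2 U/mL at 37 °C) preincubated 2.5 h with 0.5 nM [3H]CCPA. Dissociation then started with 100 μM CPA, with or without 10 μM test compound. Bound [3H]CCPA measured after 1 h. Percent decrease in dissociation scaled between control (0%) and 10 μM PD 81,723 as reference (100%); n = 3.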

The target of assay [2] is T1, Adenosine receptor A1 (Rattus norvegicus). Nature of the assay: Enhancing activity at 10 uM PD 81,723 (100%) at Adenosine A1 receptor in rat brain cortex membranes. Format: cell membranes. The essentials:
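Rat brain cortex membranes (ADA-treated, 2 U/mL at 37 °C) preincubated 2.5 h with 0.5 nM [3H]CCPA. Dissociation then started with 100 μM CPA, with or without 10 μM test compound. Bound [3H]CCPA measured after 1 h.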

With `Nc1sc2c(c1C(=O)c1ccc(Cl)cc1)CCN(Cc1ccccc1)C2`, the Antagonism in assay [1] stood at 60.9%. Also, the EC50 at Adenosine receptor A1 turned out to be 11.3 µM. The Enhancement in assay [2] was determined as 132%.
For `Nc1sc2c(c1C(=O)c1ccccc1)CCCC2`, the Antagonism in assay [1] was determined as 34.7%. In addition, the Enhancement in assay [2] came to 47.2%.
In assay [1], `Cc1sc(N)c(C(=O)c2cccc(Cl)c2)c1C` displayed an Antagonism of 18.7%. The Enhancement in assay [2] amounted to 80.3%.
In assay [1], `Cc1sc(N)c(C(=O)c2ccc(Cl)cc2)c1C` had an Antagonism of 41%. In assay [2], the Enhancement was found to be 93.5%.
For `CCc1c(C)sc(N)c1C(=O)c1ccccc1` the same measures were 12.6% and 31.4%.
As for `CCc1c(C)sc(N)c1C(=O)c1ccc(Cl)cc1`, the Antagonism in assay [1] worked out at 19.8%. Further, in assay [2], the Enhancement is 97.2%.
In assay [1], `Nc1sc2c(c1C(=O)c1ccc([N+](=O)[O-])cc1)CCCC2` yielded an Antagonism of 19.5%. Also, the Enhancement in assay [2] amounted to 33.9%.
In the case of `Nc1sc2c(c1C(=O)c1ccc(I)cc1)CCCC2`, in assay [1], the Antagonism came to 64.4%. In addition, the EC50 on Adenosine receptor A1 stood at 4.5 µM. Besides, in assay [2], the Enhancement amounted to 155%.
In assay [1], `Nc1sc2c(c1C(=O)c1ccccc1)CCN(Cc1ccccc1)C2` registered an Antagonism of 67.1%. Besides, in assay [2], the Enhancement was 52.8%.
For `CCc1c(C)sc(N)c1C(=O)c1cccc(Cl)c1` the same measures were 22.3% and 29.9%.
`Nc1sc2c(c1C(=O)c1ccccc1)CCN(Cc1ccc(Cl)cc1)C2` yielded an Antagonism in assay [1] of 52.2%. Further, in assay [2], the Enhancement was determined as 69%.
In turn, `Cc1sc(N)c(C(=O)c2cccc(C(F)(F)F)c2)c1C` had an Antagonism in assay [1] of 39.5%. The EC50 at Adenosine receptor A1 was 14.7 µM. In addition, the Enhancement in assay [2] is 100%.
`Nc1sc2c(c1C(=O)c1ccccc1)CCN(C(=O)c1ccccc1)C2`: in assay [1], the Antagonism amounted to 71.8%. In addition, the Enhancement in assay [2] stood at 13.8%.
For `Nc1sc2c(c1C(=O)c1ccc(Cl)cc1)CCCC2` [T-62], the Antagonism in assay [1] was found to be 39.9%. Further, the EC50 at Adenosine receptor A1 stood at 6.8 µM. Further, the Enhancement in assay [2] is 123%.
In turn, `CCc1c(C)sc(N)c1C(=O)c1cccc(C(F)(F)F)c1` came in with an Antagonism in assay [1] of 5.4%. For the same molecule, the Enhancement in assay [2] was 112%.
Regarding `Nc1sc2c(c1C(=O)c1ccc(Cl)cc1)CCN(Cc1ccc(Cl)c(Cl)c1)C2`, in assay [1], the Antagonism is 45.7%. In addition, the EC50 on Adenosine receptor A1 was determined as 32 µM. Further, the Enhancement in assay [2] was 106%.
For `Nc1sc2c(c1C(=O)c1ccccc1)CCN(Cc1cccc(Cl)c1)C2` the same measures were 80.1%, 15.1 µM and 106%.
Regarding `Cc1ccc(C(=O)c2c(N)sc3c2CCCC3)cc1`, in assay [1], the Antagonism came out at 30.3%. On Adenosine receptor A1, the EC50 is 34.9 µM. Moreover, the Enhancement in assay [2] was 137%.
For `Nc1sc2c(c1C(=O)c1cccc(C(F)(F)F)c1)CCCC2` the same measures were 32.2%, 6 µM and 122%.
`COC(=O)c1ccc(C(=O)c2c(N)sc3c2CCCC3)cc1` returned an Antagonism in assay [1] of 28.9%. For the same molecule, in assay [2], the Enhancement amounted to 43.9%.
In assay [1], `Nc1sc2c(c1C(=O)c1cccc(I)c1)CCCC2` gave an Antagonism of 65.8%. For the same molecule, the Enhancement in assay [2] is 113%.
The molecule `Cc1sc(N)c(C(=O)c2ccccc2)c1C` had an Antagonism in assay [1] of 13.9%. For the same molecule, the Enhancement in assay [2] worked out at 8%.
For `Nc1sc2c(c1C(=O)c1ccccc1Cl)CCCC2` the same measures were 35.1% and 72.5%.
`Nc1sc2c(c1C(=O)c1ccc(Cl)c(Cl)c1)CCCC2` showed an Antagonism in assay [1] of 34.7%. Moreover, the EC50 on Adenosine receptor A1 amounted to 6.2 µM. Besides, the Enhancement in assay [2] was found to be 151%.
For `Nc1sc2c(c1C(=O)c1ccc(Br)cc1)CCCC2` the same measures were 41.6%, 16.4 µM and 128%.
`Nc1sc2c(c1C(=O)c1ccc(Cl)c(Cl)c1)CCN(Cc1ccccc1)C2` gave an Antagonism in assay [1] of 51%. In addition, the EC50 at Adenosine receptor A1 turned out to be 9.2 µM. Moreover, the Enhancement in assay [2] is 174%.
In assay [1], `Nc1sc2c(c1C(=O)c1ccccc1)CCN(Cc1ccc(Cl)c(Cl)c1)C2` returned an Antagonism of 4%. Also, the Enhancement in assay [2] came out at 57%.
Take `Nc1sc2c(c1C(=O)c1ccc(C(F)(F)F)cc1)CCCC2`: the Antagonism in assay [1] was 56.7%. For the same molecule, the EC50 on Adenosine receptor A1 came out at 4.7 µM. Also, the Enhancement in assay [2] is 131%.
Molecule `Nc1sc2c(c1C(=O)c1cccc(Cl)c1)CCCC2` returned an Antagonism in assay [1] of 50.6%. Further, the EC50 at Adenosine receptor A1 is 10.5 µM. The Enhancement in assay [2] was 92.7%.
Regarding `Nc1sc2c(c1C(=O)c1ccc(C(=O)O)cc1)CCCC2`, the Enhancement in assay [2] is 28.6%.
